MrgX1 antag: antagonists of human MrgX1 receptor, primary screen, HEK293 cells, Fluo-4 calcium flux; Mas-related G-protein coupled receptor member X1 (Homo sapiens), Q96LB2; BAM8-22 antagonism; active compounds read low; B-score at 10 µM; 1.3% of 310,000 active; AID 588676, 2011;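 active = calcium-response B-score plate-corrected more than 3 library SD below zero, starting fluorescence within 5 deviations, no agonist response on first addition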;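 also: peak minus trough fluorescence over baseline after final BAM8-22 challenge near maximal dose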
Target sequence (Q96LB2 whole entry, looked up): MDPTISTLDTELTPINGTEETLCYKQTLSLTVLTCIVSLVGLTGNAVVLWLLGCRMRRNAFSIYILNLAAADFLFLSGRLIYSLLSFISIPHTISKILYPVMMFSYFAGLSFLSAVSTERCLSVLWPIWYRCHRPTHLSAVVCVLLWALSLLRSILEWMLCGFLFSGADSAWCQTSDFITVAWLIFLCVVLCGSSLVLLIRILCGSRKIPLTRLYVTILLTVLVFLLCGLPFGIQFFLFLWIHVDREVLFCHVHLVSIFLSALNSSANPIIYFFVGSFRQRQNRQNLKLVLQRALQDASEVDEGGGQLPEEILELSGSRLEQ
MrgX1 agonist: agonists of human MrgX1 receptor, primary screen, HEK293 cells, Fluo-4 calcium flux. Mas-related G-protein coupled receptor member X1 (Homo sapiens), Q96LB2. Fluo-4 calcium fluorescence, agonist mode; active compounds read high. B-score at 10 µM. 0.44% of 310,000 active;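 active = calcium response B-score plate-corrected fluorescence ratio at least 3 library SD, with starting fluorescence B-score inside 5 SD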
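Test system: HEK293 cells stably expressing human MrgX1 receptor; amount: 15,000 cells per well; doses: compound delivered in addition one of three; times: overnight plating before 1 h dye loading; detection: Fluo-4 NW calcium-flux fluorescence, kinetic read; read-out basis: B-scored fluorescence response ratio; controls: positive and negative controls per plate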
RGS4 pot: RGS4 potentiators or activators, primary screen, cell-based, HEK293 M3R inducible RGS4, calcium flux; 0.92% of 310,000 active; carbachol calcium flux Fluo4; active compounds read low; B-score at 10 µM;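 active = B-score of the integrated calcium signal more than 4 SD below the library mean, with starting fluorescence not abnormally high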;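 also: negative B-score means reduced calcium response which marks RGS4 activation or potentiation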
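System: HEK293 FlpIn-TREx cells, stable M3R, doxycycline-inducible RGS4. Timing: overnight RGS4 induction, 30 min dye load 37 °C, 20 min compound RT. Also added: carbachol, ECmax concentration. Measured by: Fluo4 fluorescence kinetic imaging of calcium. Evaluation: integrated calcium ratio converted to B score.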
RGS4 block: RGS4 inhibitors, primary screen, cell-based, HEK293 M3R inducible RGS4, calcium flux; B-score at 10 µM; 0.45% of 310,000 active; AID 463165, 2010; Regulator of G-protein signaling 4 (Homo sapiens), P49798; Fluo-4 calcium flux; active compounds read high; triggered by carbachol at its EC20;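 active = B-score, a plate-corrected calcium signal, over three deviations above library mean, with baseline fluorescence within five deviations of library mean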;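 also: RGS4 expression induced by doxycycline in cells with stable M3 receptor; B-score is computed from the integrated fluorescence ratio over baseline after carbachol; higher B-score means a larger calcium signal and so more RGS4 inhibition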
Target sequence (P49798 whole entry, looked up): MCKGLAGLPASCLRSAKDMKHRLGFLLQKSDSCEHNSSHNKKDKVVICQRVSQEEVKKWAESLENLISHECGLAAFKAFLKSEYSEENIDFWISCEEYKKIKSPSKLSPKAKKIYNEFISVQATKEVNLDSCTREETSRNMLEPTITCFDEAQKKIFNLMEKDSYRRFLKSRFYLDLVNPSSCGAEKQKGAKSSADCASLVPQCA
MrgX1 PAM: positive allosteric modulators of MrgX1, primary screen, HEK293 cells, Fluo-4 calcium flux | Mas-related G-protein coupled receptor member X1 (Homo sapiens), Q96LB2 | FDSS; active compounds read high | B-score at 10 µM | 0.63% of 310,000 active | AID 588675, 2011;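 active = plate-corrected calcium response at least 3 library SD above typical, normal starting fluorescence, not activating the receptor alone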;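 also: compound read alongside a low EC10 to EC30 dose of BAM8-22 agonist; peak minus trough fluorescence over baseline measured at the second addition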
Of the large screens only hits and unclear results are named; the others gave an inactive call. Hits are enriched below; roughly 3.5% of the tested compounds scored in any of these assays.

COc1ccc(OC)c(/C=C/C(=O)c2ccc3c(c2)OCCO3)c1	none
CCCNC(=O)OC[C@H]1O[C@H](CCO/N=C(\C)CCN2CCc3nc(-c4ccccc4)c(-c4ccccc4)cc3C2)C=C[C@@H]1Oc1ccc(OC)cc1	RGS4 pot -8.1
COc1ccc(CN(C(=O)CSc2nnc(-c3ccccc3F)o2)c2ccc(F)cc2)cc1	RGS4 pot -7.82
N/C(=N\OC(=O)c1ccc(=O)n(Cc2ccc(Cl)cc2)c1)c1ccccn1	none
CCOC(=O)C1CCN(C(=O)COC(=O)c2nn(C)c(=O)c3ccccc23)CC1	none
O=C(CN1C(=O)c2cccnc2Oc2ccc(Cl)cc21)NC1CCCC1	none
CC(C)c1ccc(C2C3CSCC=C3C(C#N)=C(N)C2(C#N)C#N)cc1 (configuration not stated)	RGS4 pot -8.7
Cc1ccc(C(=O)N2CC(C)OC(C)C2)cc1[N+](=O)[O-] (configuration not stated)	MrgX1 antag -5
NC(=O)c1ccc(N2CCCCCC2)c([N+](=O)[O-])c1	MrgX1 antag -5.7
COc1cc(C(C)=O)ccc1OCc1cc(C(=O)N2CCSCC2)no1	none
COc1ccc(N(CC(=O)NCc2ccccc2OC)S(=O)(=O)c2ccccc2)cc1	none
N=C1/C(=C/c2ccc(OCc3ccccc3)cc2)C(=O)N=C2SC(CC(=O)N3CCOCC3)=NN12	MrgX1 PAM 9.74
Cc1ccc(-c2nc(C(=O)NCC3CCCO3)cc3c2[nH]c2ccccc23)cc1 (configuration not stated)	RGS4 pot -7.04
O=C(NC1CC2CCCC(C1)N2C(=S)Nc1ccc(Cl)cc1)C1CC1 (configuration not stated)	RGS4 pot -7
CCOC(=O)c1c(S(=O)(=O)NCC(C)c2ccccc2)c(C)n(C)c1C (configuration not stated)	none
CCOc1cc(/C=N/NC(=O)c2ccc(CN3CCOCC3)cc2)ccc1OCc1ccccc1	RGS4 pot -7.3
CN1CCc2nc3ccc(Cl)cc3c(-c3ccccc3Cl)c2C1	RGS4 pot -8.64
Cc1cccc(N2C(=O)C(Oc3ccc(Cl)cc3Cl)C2C=O)c1C (configuration not stated)	none (no result: RGS4 pot, RGS4 block)
O=c1cc(-c2ccccc2Cl)oc2c(NS(=O)(=O)c3cc(Cl)cc(Cl)c3O)ccc(O)c12	MrgX1 agonist 40.4
CN(C)c1ccc(C(=S)N2CCN(S(=O)(=O)c3ccccc3)CC2)cc1	none
Clc1ccc(CSc2ncn(-c3ccccc3)n2)cc1	RGS4 pot -7.21
COc1cccc(C2c3c(-c4cc(Cl)c(C)cc4O)n[nH]c3C(=O)N2Cc2cccnc2)c1 (configuration not stated)	RGS4 block 11
CC1CCCCN1CC(=O)Nc1ccc2c(c1)OC(F)(F)O2 (configuration not stated)	none
Fc1ccccc1CN1CCCCCCC1	none
COc1ccccc1Nc1nc(N)nc(CN2CCN(c3ccccc3)CC2)n1	none
CC(C)C[C@H]1CN=C(Nc2ccccc2)N1CC1CCC(C(C)(C)C)CC1 (some centres not stated)	MrgX1 PAM 6.9 (no result: RGS4 pot, RGS4 block)
COc1cc(C(c2c(O)nc(SC)[nH]c2=O)c2c(O)nc(SC)[nH]c2=O)cc(OC)c1OC	MrgX1 antag -4.7
COc1ccc(CNS(=O)(=O)CCNC(=O)c2ccc(OC)cc2)cc1	MrgX1 antag -4.9
CCOC(=O)C1=C(COC(=O)c2ncc(Cl)c(Cl)c2Cl)NC(=O)NC1C (configuration not stated)	none
CN(C)CCCNC(=S)N(CCO)Cc1cc2cc3c(cc2[nH]c1=O)OCO3	none
O=C(Nc1ccc2nc3n(c(=O)c2c1)CCCCC3)c1cc([N+](=O)[O-])ccc1F	none
Oc1cc(Br)ccc1C=Nc1ccc(N2CCCCC2)cc1	none
COc1ccc(-n2c(O)c(/C=N/Nc3nc(C)cc(C)n3)c3ccccc3c2=O)cc1OC	none
CC(=Nc1ccccc1O)c1sc2ccccc2c1O	none
COc1cc(/C=C2\SC(=O)N(CC(=O)Nc3ccccc3F)C2=O)cc(Cl)c1O	MrgX1 antag -6.22
O=C(NCc1cccc(C(F)(F)F)c1)C1CC2Cn3c(nc4ccccc43)C2N1Cc1ccccc1 (configuration not stated)	none
Cc1ccc(Cn2nc(C)c(NC(=O)CSc3n[nH]c(C)c3[N+](=O)[O-])c2C)cc1	MrgX1 antag -5.98
Cc1cc2oc(=O)cc(Cn3ncc(Cl)c(Cl)c3=O)c2cc1Cl	none
CCCCNC(=S)Nc1ccc([N+](=O)[O-])cc1	MrgX1 antag -5.55
CC(C)N(C(=O)c1nn(C)c2c1CSc1ccccc1-2)C1CCCCC1	MrgX1 PAM 15
O=[N+]([O-])c1ccc(S(=O)(=O)Nc2nnc(C(F)(F)F)s2)cc1	none
CSc1ccc(CNC(=O)Cn2nc(C)c3c(C)n(-c4ccc(C)cc4)nc3c2=O)cc1	none
N=c1c(-c2nc3ccccc3[nH]2)cc(C(=O)c2cccs2)nn1-c1ccccc1	RGS4 pot -8.56
Cc1c(-n2cc(C(=O)c3cc(Cl)ccc3O)cc(C#N)c2=O)c(=O)n(-c2ccccc2)n1C	MrgX1 PAM 7.8
COC(=O)CS(=O)(=O)c1nnc([C@H](Cc2ccccc2)NC(=O)OC(C)(C)C)o1	MrgX1 agonist 30
CCCC[n+]1c2ccccc2cc2ccccc21	MrgX1 agonist 32
COc1ccc(CC(=O)Nc2ccc(N3CCOCC3)cc2)cc1OC	none
CC(=O)[C@H]1CC[C@H]2[C@@H]3CCC4=CC(=O)CC[C@]4(C)[C@H]3[C@H](O)C[C@]12C	none
COc1ccc(OC)c(S(=O)(=O)N2CCCC(N3CCN(c4ccccc4)CC3)C2)c1 (configuration not stated)	none
N=c1c(-c2nc3ccccc3[nH]2)cc(C(=O)c2ccco2)nn1-c1ccccc1	none
COc1cccc(CC(=O)OCC(=O)NC(Cc2ccccc2)C(C)=O)c1 (configuration not stated)	none
CCC1=NN2C(=N)/C(=C\c3cccn3-c3ccc(Cl)cc3)C(=O)N=C2S1	MrgX1 PAM 8.09
O=C(N/N=C/c1c[nH]c2ccc(Br)cc12)c1ccc2c(c1)OCO2	MrgX1 agonist 45.1
C#CCOCCOCCOCCNc1nc(N2CCN(C(=O)CCCCCCCCCCNC(=O)[C@H]([C@@H](C)CC)n3cc(CCCCN=C(N)N)nn3)CC2)nc(N2CCN(C(=O)CCCCCCCCCCNC(=O)[C@H](CCCCN)n3cc(C[C@@H](C)CC)nn3)CC2)n1	MrgX1 agonist 61 (no result: RGS4 pot, RGS4 block)
CCOc1ccc(Nc2cc(C)nc3c(C)cccc23)cc1	none
COc1ccc(NC(=S)NC(=O)c2cncc(Br)c2)c(OC)c1	none

Assay outcomes deposited in PubChem by Johns Hopkins Ion Channel Center.
